Data: ChEMBL document CHEMBL4152384, “Pyrtriazoles, a Novel Class of Store-Operated Calcium Entry Modulators: Discovery, Biological Profiling, and in Vivo Proof-of-Concept Efficacy in Acute Pancreatitis” (J Med Chem, 2018)
One block for each molecule: values may come before it. Active and inactive are the calls of the source. The calls are words filed in the database; no cut-off is given here.

Legend:
[1] = Drug level in CD1 mouse liver microsomes treated with 3-(1-(4-(4-((Pentan-2-yloxy)carbonyl)-5-(trifluoromethyl)-1H-pyrazol-1-yl)-phenyl)-1H-1,2,3-triazol-4-yl)benzoic acid at 50 uM after 60 mind by mass spectroscopic analysis; assay type: ADME, microsome
[2] = molecular target: T1, Stromal interaction molecule 1 & 2/Calcium release-activated calcium channel protein 1 (Mus musculus) (UniProt Q8BWG9+P70302+P83093); test: (§1) Modulation of STIM1/STIM2/Orai1 in mouse BV2 cells assessed as induction of store-operated calcium entry by measuring residual activity at 10 uM preincubated for 30 mins followed by tBhQ-mediated Ca2+ depletion and Ca2+ re-addition to extracellular solution measured for 600 secs by Fluo-4 AM-based fluorometric assay relative to control; assay type: cell-based
[3] = molecular target: T2, Short transient receptor potential channel 1 & 3/Stromal interaction molecule 1/Calcium release-activated calcium channel protein 1 (Homo sapiens) (UniProt Q96D31+Q13507+Q13586+P48995); test: as §1, with “TRPC1/TRPC3/STIM1/Orai1” for “STIM1/STIM2/Orai1”, “HEK” for “mouse BV2”; assay type: cell-based
[4] = test system: Jurkat; test: as §1, with “Induction” for “Modulation”, “store-operated calcium entry” for “STIM1/STIM2/Orai1”, “human Jurkat” for “mouse BV2”; assay type: cell-based
[5] = molecular target: Stromal interaction molecule 1 & 2/Calcium release-activated calcium channel protein 1 (Homo sapiens, UniProt Q13586+Q96D31+Q9P246); test: Inhibition of STIM1/STIM2/Orai1 (unknown origin) expressed in mouse BV2 cells assessed as induction of store-operated calcium entry by measuring residual activity preincubated for 30 mins followed by tBhQ, mediated Ca2+ depletion and re-addition measured for 600 secs by Fluo-4 AM-based fluorometric assay; assay type: cell-based
[6] = molecular target: Short transient receptor potential channel 1 & 3/Stromal interaction molecule 1/Calcium release-activated calcium channel protein 1 (Homo sapiens, UniProt P48995+Q13507+Q13586+Q96D31); test: as §1, with “TRPC1/TRPC3/STIM1/Orai1” for “STIM1/STIM2/Orai1”, “HEK” for “mouse BV2”, “activity” for “activity at 10 uM”; assay type: cell-based
[7] = as §1, with “Induction” for “Modulation”, “store-operated calcium entry” for “STIM1/STIM2/Orai1”, “human Jurkat” for “mouse BV2”, “activity” for “activity at 10 uM”; assay type: cell-based
[8] = Cytotoxicity against HEK cells assessed as cell viability at 10 uM by MTT assay relative to control; assay type: cell-based; settings: human, read-out: Activity
How it was run: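 Hek cells treated 24 h with compound at 10 μM; viability determined by MTT assay.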

[9] = molecular target: T3, ORAI1/STIM1 (Homo sapiens) (UniProt Q96D31+Q13586); test: Inhibition of Orai1/STIM1 (unknown origin) expressed in HEK cells assessed as reduction in store-operated calcium currents at 10 uM by patch clamp assay relative to control; assay type: cell-based
How it was run: (§2)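 Whole-cell ISOC recorded in Hek cells stably overexpressing Orai1 and transiently expressing STIM1; internal solution strongly buffered with 20 mM BAPTA; compound at 10 μM versus untreated control.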

[10] = molecular target: Transient receptor potential cation channel subfamily V member 1 (Homo sapiens) (UniProt Q8NER1); test: Antagonist activity at TRPV1 (unknown origin) expressed in HEK cells assessed as inhibition of capsaicin-induced calcium increase at 10 uM by fura-2-based assay; assay type: cell-based
How it was run: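 TRPV1-overexpressing Hek cells; calcium rise evoked by capsaicin (100 nM), test compounds at 10 μM; peak amplitude read out; mean ± SEM of 600 cells from 30 plates on four separate experimental days.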

[11] = molecular target: Transient receptor potential cation channel subfamily M member 8 (Homo sapiens) (UniProt Q7Z2W7); test: Antagonist activity at TRPM8 (unknown origin) expressed in HEK cells assessed as inhibition of menthol -mediated calcium increase at 10 uM by fura-2-based assay; assay type: cell-based
How it was run: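 TRPM8-overexpressing Hek cells; calcium rise evoked by menthol (100 μM), test compounds at 10 μM; peak amplitude read out; mean ± SEM of 600 cells from 30 plates on four separate experimental days.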

[12] = Metabolic stability in CD1 mouse plasma assessed as residual compound level at 50 uM after 30 mins by LC-UV analysis; assay type: ADME, cell-free; settings: read-out: Stability
How it was run: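 Compounds incubated in mouse plasma for 30 min; percentage of residual substrate determined.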

[13] = molecular target: T1, Stromal interaction molecule 1 & 2/Calcium release-activated calcium channel protein 1 (Mus musculus); test: as §1, with “100” for “10”; assay type: cell-based
[14] = molecular target: T2, Short transient receptor potential channel 1 & 3/Stromal interaction molecule 1/Calcium release-activated calcium channel protein 1 (Homo sapiens); test: as §1, with “TRPC1/TRPC3/STIM1/Orai1” for “STIM1/STIM2/Orai1”, “HEK” for “mouse BV2”, “100” for “10”; assay type: cell-based
[15] = test system: Jurkat; test: as §1, with “Induction” for “Modulation”, “store-operated calcium entry” for “STIM1/STIM2/Orai1”, “human Jurkat” for “mouse BV2”, “100” for “10”; assay type: cell-based
[16] = Drug metabolism in CD1 mouse liver microsomes assessed as 1-(4-(4-(3-Carboxyphenyl)-1H-1,2,3-triazol-1-yl)phenyl)-5-(trifluoromethyl)-1H-pyrazole-4-carboxylic Acid metabolite formation at 50 uM after 60 mins by mass spectroscopic analysis; assay type: ADME, microsome
[17] = test system: voltage-gated calcium channel (Mus musculus); test: Antagonist activity at voltage-gated calcium channels in C57/BL6 mouse cerebellar granule cells assessed as inhibition of KCl-induced voltage dependent calcium entry at 10 uM by fura-2-based assay
[18] = test system: voltage-gated calcium channel (Mus musculus); test: as above; remark: listed apart in the source
[19] = species on record: Homo sapiens; test: Modulation of Orai1/STIM1 (unknown origin) expressed in HEK cells assessed as potentiation of store-operated calcium currents by measuring reduction in time constant of channel activation in presence of 20 mM BAPTA and 150 nM Ca2+ containing internal solution by patch clamp assay relative to control; assay type: cell-based
[20] = molecular target: T2, Short transient receptor potential channel 1 & 3/Stromal interaction molecule 1/Calcium release-activated calcium channel protein 1 (Homo sapiens); test: (§3) Modulation of TRPC1/TRPC3/STIM1/Orai1 in HEK cells assessed as induction of store-operated calcium entry by measuring increase in AUC of calcium entry at 0.3 to 10 uM preincubated for 30 mins followed by tBhQ-mediated Ca2+ depletion and Ca2+ re-addition to extracellular solution measured for 600 secs by Fluo-4 AM-based fluorometric assay relative to control; assay type: cell-based
[21] = molecular target: T2, Short transient receptor potential channel 1 & 3/Stromal interaction molecule 1/Calcium release-activated calcium channel protein 1 (Homo sapiens); test: as §3, with “peak amplitude” for “AUC of calcium entry”; assay type: cell-based
[22] = molecular target: T2, Short transient receptor potential channel 1 & 3/Stromal interaction molecule 1/Calcium release-activated calcium channel protein 1 (Homo sapiens); test: as §3, with “slope” for “AUC of calcium entry”; assay type: cell-based
[23] = molecular target: T1, Stromal interaction molecule 1 & 2/Calcium release-activated calcium channel protein 1 (Mus musculus); test: (§4) Modulation of STIM1/STIM2/Orai1 in mouse BV2 cells assessed as induction of store-operated calcium entry by measuring increase in AUC of calcium entry at 0.3 to 10 uM preincubated for 30 mins followed by tBhQ-mediated Ca2+ depletion and Ca2+ re-addition to extracellular solution measured for 600 secs by Fluo-4 AM-based fluorometric assay relative to control; assay type: cell-based
[24] = molecular target: T1, Stromal interaction molecule 1 & 2/Calcium release-activated calcium channel protein 1 (Mus musculus); test: as §4, with “peak amplitude” for “AUC of calcium entry”; assay type: cell-based
[25] = molecular target: T1, Stromal interaction molecule 1 & 2/Calcium release-activated calcium channel protein 1 (Mus musculus); test: as §4, with “slope” for “AUC of calcium entry”; assay type: cell-based
[26] = test system: Jurkat; test: as §3, with “Induction” for “Modulation”, “store-operated calcium entry” for “TRPC1/TRPC3/STIM1/Orai1”, “human Jurkat” for “HEK”, “peak amplitude” for “AUC of calcium entry”; assay type: cell-based
[27] = test system: Jurkat; test: as §3, with “Induction” for “Modulation”, “store-operated calcium entry” for “TRPC1/TRPC3/STIM1/Orai1”, “human Jurkat” for “HEK”; assay type: cell-based
[28] = test system: Jurkat; test: as §3, with “Induction” for “Modulation”, “store-operated calcium entry” for “TRPC1/TRPC3/STIM1/Orai1”, “human Jurkat” for “HEK”, “slope” for “AUC of calcium entry”; assay type: cell-based
[29] = molecular target: T3, ORAI1/STIM1 (Homo sapiens); test: Modulation of Orai1/STIM1 (unknown origin) expressed in HEK cells assessed as potentiation of store-operated calcium currents in presence of 20 mM BAPTA by patch clamp assay relative to control; assay type: cell-based; how it was run: as §2
[30] = molecular target: T3, ORAI1/STIM1 (Homo sapiens); test: Modulation of Orai1/STIM1 (unknown origin) expressed in HEK cells assessed as potentiation of store-operated calcium currents in presence of 20 mM BAPTA and 150 nM Ca2+ containing internal solution by patch clamp assay relative to control; assay type: cell-based
[31] = molecular target: T2, Short transient receptor potential channel 1 & 3/Stromal interaction molecule 1/Calcium release-activated calcium channel protein 1 (Homo sapiens); test: as §1, with “TRPC1/TRPC3/STIM1/Orai1” for “STIM1/STIM2/Orai1”, “HEK” for “mouse BV2”, “uM in presence of shTRPC1” for “uM”; assay type: cell-based
[32] = molecular target: Calcium release-activated calcium channel protein 1 (Mus musculus) (UniProt Q8BWG9); test: as §1, with “Orai1” for “STIM1/STIM2/Orai1”, “Stim1-/1 and Stim2-/- MEF” for “mouse BV2”; assay type: cell-based
[33] = molecular target: T1, Stromal interaction molecule 1 & 2/Calcium release-activated calcium channel protein 1 (Mus musculus); test: as §1, with “entry” for “entry by measuring residual activity”, “800” for “600”; assay type: cell-based
How it was run: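 Microplate Fluo-4 assay in mouse microglial BV-2 cells. Stores emptied with tBhQ (50 μM) in presence of compound (10 μM); extracellular Ca2+ re-added after 600 s and intracellular Ca2+ read fluorimetrically; SOCE expressed versus control.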

[34] = molecular target: T2, Short transient receptor potential channel 1 & 3/Stromal interaction molecule 1/Calcium release-activated calcium channel protein 1 (Homo sapiens); test: as §3, with “entry” for “entry by measuring increase in AUC of calcium entry”, “at” for “at 0.3 to”, “800” for “600”; assay type: cell-based
[35] = test system: Jurkat; test: Induction of store-operated calcium entry in human Jurkat cells assessed as induction of store-operated calcium entry at 10 uM preincubated for 30 mins followed by tBhQ-mediated Ca2+ depletion and Ca2+ re-addition to extracellular solution measured for 800 secs by Fluo-4 AM-based fluorometric assay relative to control; assay type: cell-based

T3 sequence (Q13586 23-685 partner limits assumed): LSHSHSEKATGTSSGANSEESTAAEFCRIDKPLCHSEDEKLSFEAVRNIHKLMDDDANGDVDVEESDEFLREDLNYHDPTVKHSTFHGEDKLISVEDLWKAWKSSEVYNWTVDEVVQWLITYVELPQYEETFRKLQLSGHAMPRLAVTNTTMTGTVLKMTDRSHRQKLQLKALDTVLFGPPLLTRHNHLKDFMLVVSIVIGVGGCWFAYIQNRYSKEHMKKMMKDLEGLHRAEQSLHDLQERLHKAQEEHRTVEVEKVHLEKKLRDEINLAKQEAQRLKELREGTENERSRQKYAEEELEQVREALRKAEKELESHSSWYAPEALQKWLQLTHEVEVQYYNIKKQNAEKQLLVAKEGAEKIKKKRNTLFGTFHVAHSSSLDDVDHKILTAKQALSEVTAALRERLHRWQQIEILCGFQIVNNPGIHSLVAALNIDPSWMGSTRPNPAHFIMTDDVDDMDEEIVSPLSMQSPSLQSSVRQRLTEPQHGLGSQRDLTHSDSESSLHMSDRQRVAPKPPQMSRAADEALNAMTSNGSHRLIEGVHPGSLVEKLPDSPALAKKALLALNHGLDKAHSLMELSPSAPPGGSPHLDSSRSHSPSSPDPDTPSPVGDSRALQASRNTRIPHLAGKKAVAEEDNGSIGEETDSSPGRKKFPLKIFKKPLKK
T3 sequence (Q96D31 whole entry): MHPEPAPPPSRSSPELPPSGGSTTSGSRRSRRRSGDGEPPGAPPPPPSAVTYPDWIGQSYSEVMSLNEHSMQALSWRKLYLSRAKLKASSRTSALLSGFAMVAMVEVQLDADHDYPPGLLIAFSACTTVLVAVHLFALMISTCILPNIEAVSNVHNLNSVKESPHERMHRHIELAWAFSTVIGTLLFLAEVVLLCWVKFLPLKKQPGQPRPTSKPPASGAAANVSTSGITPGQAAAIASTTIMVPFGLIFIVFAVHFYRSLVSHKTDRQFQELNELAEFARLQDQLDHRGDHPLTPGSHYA
T2 sequence (P48995 whole entry partner): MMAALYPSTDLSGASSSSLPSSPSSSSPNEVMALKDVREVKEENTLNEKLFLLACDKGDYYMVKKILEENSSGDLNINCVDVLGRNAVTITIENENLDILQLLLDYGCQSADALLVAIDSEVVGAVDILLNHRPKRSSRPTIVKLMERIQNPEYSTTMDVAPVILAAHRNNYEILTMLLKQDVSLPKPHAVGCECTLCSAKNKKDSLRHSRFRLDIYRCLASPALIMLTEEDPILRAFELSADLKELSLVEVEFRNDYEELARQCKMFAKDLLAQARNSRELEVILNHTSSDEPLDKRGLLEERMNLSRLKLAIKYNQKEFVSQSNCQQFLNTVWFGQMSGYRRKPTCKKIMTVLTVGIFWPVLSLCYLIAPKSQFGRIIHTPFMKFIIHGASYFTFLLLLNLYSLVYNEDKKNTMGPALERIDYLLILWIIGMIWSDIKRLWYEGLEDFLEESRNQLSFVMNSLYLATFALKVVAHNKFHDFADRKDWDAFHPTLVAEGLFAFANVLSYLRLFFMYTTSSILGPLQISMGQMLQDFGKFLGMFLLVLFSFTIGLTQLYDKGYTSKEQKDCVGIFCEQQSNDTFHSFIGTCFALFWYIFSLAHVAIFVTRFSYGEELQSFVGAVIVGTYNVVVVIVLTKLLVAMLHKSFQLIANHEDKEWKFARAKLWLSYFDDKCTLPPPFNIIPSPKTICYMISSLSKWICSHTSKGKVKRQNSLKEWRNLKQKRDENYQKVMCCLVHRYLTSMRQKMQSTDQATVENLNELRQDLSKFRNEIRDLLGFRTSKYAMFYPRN
T2 sequence (Q13507 whole entry partner): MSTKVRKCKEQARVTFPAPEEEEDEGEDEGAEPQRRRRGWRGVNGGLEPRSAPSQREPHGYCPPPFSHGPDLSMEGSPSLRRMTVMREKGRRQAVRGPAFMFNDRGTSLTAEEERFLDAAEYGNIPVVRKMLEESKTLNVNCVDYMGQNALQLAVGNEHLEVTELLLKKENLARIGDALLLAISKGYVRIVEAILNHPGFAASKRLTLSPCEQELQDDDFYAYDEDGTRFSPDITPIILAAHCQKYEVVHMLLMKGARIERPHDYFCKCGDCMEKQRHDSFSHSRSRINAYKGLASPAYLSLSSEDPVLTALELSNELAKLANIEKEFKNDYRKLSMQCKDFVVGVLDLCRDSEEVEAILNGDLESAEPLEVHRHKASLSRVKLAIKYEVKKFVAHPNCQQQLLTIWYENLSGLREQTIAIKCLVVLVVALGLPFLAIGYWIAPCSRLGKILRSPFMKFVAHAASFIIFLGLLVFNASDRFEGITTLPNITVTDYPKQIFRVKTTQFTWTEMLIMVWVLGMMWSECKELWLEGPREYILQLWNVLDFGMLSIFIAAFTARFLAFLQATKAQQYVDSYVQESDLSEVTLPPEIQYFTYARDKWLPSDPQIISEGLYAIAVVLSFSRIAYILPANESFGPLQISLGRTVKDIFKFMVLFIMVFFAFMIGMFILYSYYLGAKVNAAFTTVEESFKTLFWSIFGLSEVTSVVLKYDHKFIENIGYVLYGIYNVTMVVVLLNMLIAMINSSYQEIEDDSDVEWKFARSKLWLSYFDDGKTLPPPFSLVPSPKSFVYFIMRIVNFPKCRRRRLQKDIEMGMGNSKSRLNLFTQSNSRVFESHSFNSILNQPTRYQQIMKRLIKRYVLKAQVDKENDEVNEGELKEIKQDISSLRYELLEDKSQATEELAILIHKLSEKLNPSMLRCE
T2 sequence (Q13586 23-685 partner limits assumed): as the sequence (Q13586 23-685 partner limits assumed) above
T2 sequence (Q96D31 whole entry): as the sequence (Q96D31 whole entry) above
Sequence of Transient receptor potential cation channel subfamily V member 1 (Homo sapiens) (Q8NER1 whole entry): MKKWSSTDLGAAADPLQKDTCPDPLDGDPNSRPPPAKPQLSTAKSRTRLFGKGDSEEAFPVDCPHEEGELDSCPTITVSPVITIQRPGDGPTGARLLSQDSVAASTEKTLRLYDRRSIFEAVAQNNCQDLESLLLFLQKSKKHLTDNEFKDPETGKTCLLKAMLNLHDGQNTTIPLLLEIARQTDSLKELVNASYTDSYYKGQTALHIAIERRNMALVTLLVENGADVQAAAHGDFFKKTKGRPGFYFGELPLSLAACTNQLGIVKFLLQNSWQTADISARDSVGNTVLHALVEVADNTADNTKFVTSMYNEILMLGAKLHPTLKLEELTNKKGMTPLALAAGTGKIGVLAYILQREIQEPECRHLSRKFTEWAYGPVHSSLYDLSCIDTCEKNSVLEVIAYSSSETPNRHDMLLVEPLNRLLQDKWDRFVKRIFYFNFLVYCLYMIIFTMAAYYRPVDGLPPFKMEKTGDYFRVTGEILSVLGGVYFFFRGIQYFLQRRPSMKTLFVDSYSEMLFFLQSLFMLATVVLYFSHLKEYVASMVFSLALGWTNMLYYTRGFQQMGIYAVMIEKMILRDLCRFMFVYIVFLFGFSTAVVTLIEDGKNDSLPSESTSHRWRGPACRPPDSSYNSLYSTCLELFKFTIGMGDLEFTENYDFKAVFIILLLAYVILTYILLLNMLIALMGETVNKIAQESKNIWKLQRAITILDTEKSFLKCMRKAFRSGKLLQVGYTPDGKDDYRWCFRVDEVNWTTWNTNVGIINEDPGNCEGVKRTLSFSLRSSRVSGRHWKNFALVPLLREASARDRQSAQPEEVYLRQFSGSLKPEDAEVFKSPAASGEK
Sequence of Transient receptor potential cation channel subfamily M member 8 (Homo sapiens) (Q7Z2W7 whole entry, looked up): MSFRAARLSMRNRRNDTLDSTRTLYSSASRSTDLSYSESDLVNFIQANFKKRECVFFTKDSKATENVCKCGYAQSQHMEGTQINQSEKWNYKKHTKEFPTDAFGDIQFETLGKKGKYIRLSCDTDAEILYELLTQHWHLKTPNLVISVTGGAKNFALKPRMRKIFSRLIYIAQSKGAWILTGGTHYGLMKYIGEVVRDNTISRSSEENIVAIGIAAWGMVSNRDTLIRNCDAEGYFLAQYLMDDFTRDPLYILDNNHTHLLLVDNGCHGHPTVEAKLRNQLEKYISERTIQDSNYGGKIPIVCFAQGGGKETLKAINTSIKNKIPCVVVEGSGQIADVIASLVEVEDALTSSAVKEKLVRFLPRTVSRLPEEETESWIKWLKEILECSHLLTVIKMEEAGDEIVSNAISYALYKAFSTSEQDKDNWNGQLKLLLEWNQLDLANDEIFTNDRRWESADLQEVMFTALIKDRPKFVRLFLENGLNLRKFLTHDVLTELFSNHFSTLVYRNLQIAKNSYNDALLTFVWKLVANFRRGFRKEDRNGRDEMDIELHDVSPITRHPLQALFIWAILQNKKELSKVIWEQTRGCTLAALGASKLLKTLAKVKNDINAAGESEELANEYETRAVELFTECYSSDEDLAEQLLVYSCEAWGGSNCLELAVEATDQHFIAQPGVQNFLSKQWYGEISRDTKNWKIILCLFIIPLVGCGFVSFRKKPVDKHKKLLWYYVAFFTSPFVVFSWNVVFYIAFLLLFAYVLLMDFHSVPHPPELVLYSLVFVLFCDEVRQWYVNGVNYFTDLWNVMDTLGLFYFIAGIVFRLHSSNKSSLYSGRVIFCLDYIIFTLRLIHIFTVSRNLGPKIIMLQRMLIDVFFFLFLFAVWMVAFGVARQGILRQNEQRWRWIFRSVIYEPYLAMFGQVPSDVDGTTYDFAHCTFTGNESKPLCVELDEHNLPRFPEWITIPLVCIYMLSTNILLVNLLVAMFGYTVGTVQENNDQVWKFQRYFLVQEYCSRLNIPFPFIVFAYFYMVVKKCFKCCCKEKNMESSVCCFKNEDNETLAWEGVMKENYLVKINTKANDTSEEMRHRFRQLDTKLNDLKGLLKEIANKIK
Sequence of Calcium release-activated calcium channel protein 1 (Mus musculus) (Q8BWG9 whole entry): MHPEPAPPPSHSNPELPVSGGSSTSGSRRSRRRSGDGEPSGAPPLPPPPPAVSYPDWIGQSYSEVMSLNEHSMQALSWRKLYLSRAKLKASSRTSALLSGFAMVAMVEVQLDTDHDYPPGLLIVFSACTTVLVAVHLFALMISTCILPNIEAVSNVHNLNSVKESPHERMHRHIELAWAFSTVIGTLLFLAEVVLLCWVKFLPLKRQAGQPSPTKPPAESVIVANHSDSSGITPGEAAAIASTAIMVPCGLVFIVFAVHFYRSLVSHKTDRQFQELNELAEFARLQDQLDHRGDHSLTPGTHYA

Drug uptake [1]: Active
SMILES: CCCC(C)OC(=O)c1cnn(-c2ccc(-n3cc(-c4cccc(C(=O)O[C@@H]5O[C@H](C(=O)O)[C@@H](O)[C@H](O)[C@H]5O)c4)nn3)cc2)c1C(F)(F)F (some centres not stated)

Activity [2]: 54.7%
Activity [3]: 12.8%
IC50 [5]: 4.9 µM
IC50 [6]: 0.6 µM
IC50 [7]: 0.6 µM
inhibition [9]: 40%
inhibition [10]: Active
inhibition [11]: inactive
remaining at 0.5 h, 50 µM [12]: 0%
residual activity [13]: < 100%
residual activity [14]: < 100%
Drug metabolism [16]: Metabolite_Notdetected
inhibition [17]: inactive
inhibition [18]: inactive
SMILES: CCOC(=O)c1cnn(-c2ccc(-n3cc(-c4cccc(C(=O)O)c4)nn3)cc2)c1C(F)(F)F
Activity [4]: 12.8%
viability at 10 µM [8]: 84%
residual activity [15]: < 100%

Activity [2]: 198%
Activity [3]: 213%
inhibition [10]: inactive
inhibition [11]: inactive
Activity [20]: Active
Activity [21]: Active
Activity [22]: Active
Activity [23]: Active
Activity [24]: Active
Activity [25]: Active
Activity [29]: Active
Activity [30]: inactive
Activity [31]: Active
Activity [32]: Active
Activity [33]: Active
Activity [34]: Active
inhibition [17]: inactive
inhibition [18]: inactive
SMILES: O=C(O)c1ccc(-c2cn(-c3ccc(-n4nc(C(F)(F)F)cc4C(F)(F)F)cc3)nn2)cc1
Activity [4]: 236%
Activity [19]: Active
Activity [26]: Active
Activity [27]: Active
Activity [28]: Active
Activity [35]: Active
